This is an account of results in PubChem BioAssay AID775 (SRMLSC, 2007).

Hit rate of the full screen: of about 130,000 compounds, about 900 (0.69%) were called active. The entries come from a sample that favours actives as a whole. Unmarked numbers belong to inactive results.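 How the source made its calls: active means inhibition above a set limit, placed 3 SD over the median of all compounds (cut at about 26% in these data); inactive means the rest.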

This assay can be described thus: rescue of nicotinamide-shortened yeast lifespan – S. cerevisiae, OD615, primary screen (AID 775).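 Further: 0% = nicotinamide-treated wells and 100% = cells grown without nicotinamide.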 The note with it: S. cerevisiae growth with nicotinamide, at 10 µM, stronger effect = higher value, deaD strain in restrictive glucose medium. An outline of the steps: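 Assay system: engineered S. cerevisiae DeaD replicative-lifespan strain, galactose-grown log-phase cells; Buffer or medium: CSMM-D glucose medium, restrictive; Probe or stimulus: nicotinamide 1.5 mM; Compound: single dose 10 µM compound, 0.25% DMSO; Schedule: 4 h preincubation then 48 h treatment at 30 °C; Technique: OD615 measurement.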
As for `COc1cc(C(c2c(O)c3ccccc3oc2=O)c2c(C)n(C)n(-c3ccccc3)c2=O)ccc1O` (stereo not given), the inhibition of the nicotinamide effect is 0.56%. With `CC(=C1C(=O)c2ccccc2C1=O)N1CCN(CCN=Cc2c(O)n(C)c(=O)n(C)c2=O)CC1`, the inhibition of the nicotinamide effect is 26.9% (active). Consider `O=C1NC(=O)N(c2ccc(F)cc2)C(=O)/C1=C/c1ccc2c(c1)CCCN2Cc1ccccc1`, for which the inhibition of the nicotinamide effect was -3.32%. As to `O=C(CCNS(=O)(=O)c1ccccc1)Nc1ccc(Cl)cc1C(=O)c1ccccc1`, the inhibition of the nicotinamide effect was 0.6%. Consider `CC(=NC1CCN(Cc2ccccc2)CC1)c1c(O)n(C)c(=O)n(C)c1=O`, for which the inhibition of the nicotinamide effect was -9.29%. For the compound `COc1ccc(C(=O)CC2C(=O)N(C)C(=O)N(C)C2=O)cc1`, the inhibition of the nicotinamide effect was 31% (active). Under `Cn1c(O)c(C=NCCCC(=O)O)c(=O)n(C)c1=O` stands -5.17%; under `CN1CCN(C(=S)SCC(=O)Nc2ccc(Cl)cc2C(=O)c2ccccc2)CC1`, 2.18%. As for `CN(C)C(=O)Oc1cc(=O)n2c3c(cccc13)CCC2`, the inhibition of the nicotinamide effect was -0.91%. For the compound `Cc1ccc(-n2c(C)cc(/C=C3\C(=O)NC(=O)N(C)C3=O)c2C)cc1C`, the inhibition of the nicotinamide effect is 4.25%. As to `COc1ccc(C(=O)C2CN(C)CC2C(=O)c2ccc(OC)cc2)cc1` (stereo not given), the inhibition of the nicotinamide effect was -7.58%. Consider `CCCCCn1c(=O)c(C(=O)Nc2c(C)n(C)n(-c3ccccc3)c2=O)c(O)c2ccccc21`, for which the inhibition of the nicotinamide effect was 0.87%.

On to `CNC(=S)N/N=C1\C2CN3CCN(C2)CC1(c1ccccc1)C3`, for which the inhibition of the nicotinamide effect is 6.05%. `Cc1ccnc(-n2c(C)cc(/C=C3\C(=O)NC(=S)N(C)C3=O)c2C)c1`: the inhibition of the nicotinamide effect is 43.7% (active).

Take `Cc1ccc(-n2c(-c3ccc([N+](=O)[O-])cc3)nc3ccccc3c2=O)cc1`: the inhibition of the nicotinamide effect is 2.14%.

On to `O=C(N/N=C/c1c(O)n(Cc2ccccc2)c(=O)[nH]c1=O)c1ccccc1`, for which the inhibition of the nicotinamide effect is -4.35%. On to `CCCCCn1c(=O)c(C(=O)NCc2ccccn2)c(O)c2ccccc21`, for which the inhibition of the nicotinamide effect is 36.3% (active). Regarding `CN(C)CC1CCCCC1OC(=O)c1ccc(Cl)c(Cl)c1` (stereo not given), the inhibition of the nicotinamide effect is 2.28%. For `CC(C(=O)Nc1ccc(Cl)cc1Cl)N1CC=C(c2ccccc2)CC1` (stereo not given), the inhibition of the nicotinamide effect is -1.28%. Turning to `C=CCn1c(O)c(/C=N/N2CCOCC2)c(=O)[nH]c1=S`, the inhibition of the nicotinamide effect was -2.87%.
